This passage reports yeast fitness results from the RNAGym collection of RNA variant scans (doi:10.1126/science.aae0568).

B1: tRNA (parent)
chain: GUUCCGUUGGCGUAAUGGUAACGCGUCUCCCUCCUAAGGAGAAGACUGCGGGUUCGAGUCCCGUACGGAACG

This sample holds only a part of the variants without activity.

Variants of B1 are the subject of the data set. The data set is described as follows: yeast fitness relative to wild type (ratio to wild type); higher = fitter; tRNA-Arg(CCU), competitive growth, 37 C, YPD. The method, boiled down: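 For this measurement, the tRNA-Arg(CCU) gene was varied by chemical synthesis at a 3% per-site mutation rate across 69 sites, and each variant was placed at the native genomic locus in Saccharomyces cerevisiae. The pooled strains went through a 24-hour competition in YPD at 37°C in six parallel replicates, with amplicons from start and end populations read by 100-nucleotide paired-end sequencing. Darwinian fitness relative to wild type followed from the change in each genotype's frequency. Genotypes needed ≥ 100 starting reads, and estimates < 0.5 were set to 0.5.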
As to U8A G23A U32G C60U U64G A69C, the yeast fitness is at most 0.5.

Consider U8A C29G C60U G67A A69U, for which the yeast fitness was at most 0.5. Under U8A C22G A43U G52A U54C G56U U64C stands at most 0.5; under U8A C27A C49U A69U, at most 0.5. For U7G U59G A69C the value was at most 0.5. Under U8A C22U C34G A36U A57G A65C stands at most 0.5; under U8A A21G C24A C30A A45U C49A A65U, at most 0.5. For the variant U8A G9C A57C, the yeast fitness came out at 0.701. Under U8A C29G C62G stands 0.576; under U8A A36U, 0.559; under U8A A15U C27G A36G G38U, at most 0.5. For U8A C11U A43U C61A A65U the value was at most 0.5.

For U8A C55U, the yeast fitness was at most 0.5. Turning to U8A C55G, the yeast fitness is at most 0.5.

Take U8A G12C G17A C29U G38A G44C G50A: the yeast fitness was at most 0.5. For U8A C24U A40U A42C A65C A69C the value was at most 0.5; for U8A A42U A43U, 0.58; for U8C A14G A20U C30G A37G G44A, at most 0.5. For U8A A70C the value was 0.776. For the variant U8A C22U A36G A40C U47A, the yeast fitness is at most 0.5.

With U8A U28C U47A, the yeast fitness was at most 0.5.

Turning to U8A C33A A40G, the yeast fitness was at most 0.5.

Regarding U8A C33A A40C, the yeast fitness is at most 0.5. Take U7G U13A A69U: the yeast fitness was determined as 0.629. For U8A C11U A20G G25C G39C the value was at most 0.5. In the case of U8A U19C A21C G39C C61U, the yeast fitness was at most 0.5.

Regarding U8A G50A A69U, the yeast fitness came to 0.589. U8A U19C: the yeast fitness came out at 0.805. Take U8A G10A G67C A69U: the yeast fitness was at most 0.5. For U8A C34A A45C A65C the value was 0.718.

Regarding U8A A15C G18C C49U U64A A69U, the yeast fitness worked out at 0.651.

Turning to U8A A14C G17C C24U A45U G67C, the yeast fitness is at most 0.5. Turning to U8A A21U C55A, the yeast fitness is at most 0.5. Under U7G U32C stands 0.992; under U7G U32G, 0.569; under U8A G48C A70G, at most 0.5. For U8A U59A C66G A70C the value was at most 0.5. Under U8A C27U A42G stands at most 0.5; under U8A C31U G58A C61G C66U, at most 0.5. Turning to U8A C22U U59A, the yeast fitness was at most 0.5.

As for U8C A14G C27U U32A, the yeast fitness was at most 0.5.

In the case of U8A A37C U53C, the yeast fitness came to 0.545.

U8A C61A G67A: the yeast fitness was 0.528. Under U8A C27A U47C stands 0.558; under U8A A15U A20C A45G, at most 0.5. Under U8A C60G G67A stands at most 0.5; under U8A G10C C27A G48A, at most 0.5.

Turning to U8A C24U A40U A42G A45U, the yeast fitness is at most 0.5. For U8A G38C the value was 0.647; for U8A U16G, 0.628; for U8A U26G C29A C46U G58A, at most 0.5. For U8A A42U U59A the value was at most 0.5; for U8A U19C A21C G39C, at most 0.5; for U8A A40G C62A, at most 0.5. Under U8A G58A G67U stands 0.618. For U8A C34U A36G A45U U64A, the yeast fitness is at most 0.5. Take U8A A15G C27A G56A: the yeast fitness is at most 0.5. For U8A U26A C29A C62U the value was 0.537; for U8A C29U G51C A57G, at most 0.5. As to U8A C60U, the yeast fitness is 0.551. In the case of U7G U26A G63A, the yeast fitness was at most 0.5. For the variant U7G U47A C61A, the yeast fitness was 0.781. In the case of U8A A14U G17A G25A, the yeast fitness was at most 0.5. For the variant U8A G38A G48C G67A, the yeast fitness worked out at 0.69. Under U8A A15U A21G C34A A37G stands 0.51. U8A G17A U26C C29G U35A A42G A69U: the yeast fitness is at most 0.5. On to U8A G18A A69C, for which the yeast fitness was at most 0.5. In the case of U7G U19C U64C, the yeast fitness came to 0.954. For U8A G18A U47G U54A, the yeast fitness was at most 0.5.

In the case of U8A U28A C33A A36U A57G, the yeast fitness was at most 0.5. For U8A C33U, the yeast fitness was at most 0.5.

With U8A G44A, the yeast fitness came out at 0.644. For U8A G44C the value was 0.788; for U7G U32A C61G, at most 0.5; for U8A C22U, 0.634. For U8A C30U A42G A57C the value was at most 0.5.

On to U8A A43C A65U, for which the yeast fitness was at most 0.5. On to U8A A21G C24A C30A A45U C49A, for which the yeast fitness came to 0.765. For U8A A43U A70G the value was 0.532; for U8A C33U C66A, at most 0.5; for U8A C24A U28C G68U, 0.531. For U8A G10A U13C A14U C27G U47C C62A the value was at most 0.5.

As to U8A A43U C49U C55A, the yeast fitness was at most 0.5. Under U8A G12C G17A C33U A40G G41C stands at most 0.5; under U7G U26C A43G C49U, at most 0.5; under U8A U13C, 0.747. Regarding U8A G52A G56U, the yeast fitness was at most 0.5.

Regarding U8A G10C G12C C34G G67U, the yeast fitness was at most 0.5. For U8A G51C the value was 0.534; for U8A G23A C30U U35C, at most 0.5; for U7G U32C A65G, 0.795. For U8A U19G C24G U32A the value was at most 0.5; for U8A C11U G25A C33A A40U C61A C62U, at most 0.5. As for U8A G18A C30A U32A U35G G56A C60A C62G C66A, the yeast fitness is at most 0.5. For U8A U35A G44C A45U the value was 0.64; for U7G U32C C46G, 0.62. Under U8A G23A C30G A65U stands 0.55; under U8A C30U A40U G52C, at most 0.5; under U8A C30U C46A U54A A57G, at most 0.5. For U8A C34U A65U the value was at most 0.5; for U8A C11A C24A C29A C34U C61G, at most 0.5. For U8C A14C C30G, the yeast fitness is at most 0.5. Regarding U8A C27A, the yeast fitness is 0.625.

As to U8A C31U, the yeast fitness was determined as 0.631. Under U8A A15G G50C C55U C60G A69G stands at most 0.5; under U8A G18A C30A U32A U35G C55U G67A, at most 0.5; under U8A C30G C62U G67C, 0.546. Under U8A A37C A43U stands 0.541; under U8A G25C C31G, at most 0.5; under U8A C22U U35C, at most 0.5. For U8A A37G A43G U59A the value was 0.582. As to U8A C27U A42G C62G G68A, the yeast fitness is at most 0.5. For U8A U13A A15U C46G A69U the value was at most 0.5; for U7G U26C A42U C46U C66U, at most 0.5; for U8A G18C G25C C60U U64A, at most 0.5. Under U8A A65G stands 0.855; under U8A A65C, 0.837. With U8A A65U, the yeast fitness was 0.708.

As to U8A A14G G39C, the yeast fitness was at most 0.5. As to U8A U32C, the yeast fitness turned out to be 0.648. For U8A G18A C30G U32A U35G G67A the value was at most 0.5; for U8A G23C, at most 0.5; for U8A U26G C46G, at most 0.5. Under U8A C11U A21C G56C G68C stands at most 0.5; under U8A G9C A15G U54A, at most 0.5; under U8A G44C A57U C62U, at most 0.5. As for U8C A14G G23A, the yeast fitness is at most 0.5. Under U8A G18C A36U C66U stands 0.505; under U8A A15U C29U G38C, at most 0.5. Under U8A U13A A14C U16C G67A stands at most 0.5; under U8A G18C C24A C27U U32C U54G C55U, at most 0.5. Under U8A A37G A42U U54C stands at most 0.5. Take U8A A15U C34U U64G: the yeast fitness was at most 0.5. With U8A C30A, the yeast fitness stood at 0.604. Take U8A G56U G67A A70C: the yeast fitness was at most 0.5.

In the case of U8A G25A G48C C62A, the yeast fitness was at most 0.5. As for U8A G9A C24G A69G, the yeast fitness is at most 0.5. For U8A G9A U19G C24G the value was 0.551. For the variant U7G U13C A57U, the yeast fitness is at most 0.5. Regarding U8A G18C C24A U26A U32C, the yeast fitness is at most 0.5. For U8A G17A C24U A69C the value was 0.693. Under U8A C66G stands 0.582; under U8A C66U, 0.775; under U8A A21G C24A C30A A45U U47C C49A, 0.572.

For the variant U7G U13A A42G C66G G67C, the yeast fitness was at most 0.5. Under U8A A15G C27A G67A stands at most 0.5. Under U8A U13A C29G A45C G68C A69G stands at most 0.5; under U8A A15U A20U G25C C29A A40C G50A, at most 0.5; under U8A A37C, 0.679. Regarding U8A A37G, the yeast fitness was at most 0.5. Under U7G U28G C34U G38A stands at most 0.5; under U8A C11A C66U, 0.585.

Consider U8A C11U A70C, for which the yeast fitness was found to be 0.622. For U8A C49U, the yeast fitness was found to be 0.779. With U8A A36G G44A, the yeast fitness came out at 0.527. Under U8A A15G stands 0.665; under U8A A15U, 0.587; under U8A A15C, 0.631. In the case of U8A A14C C31A G41C C49A G56A G67C, the yeast fitness is at most 0.5. For U8A A36U G68C the value was at most 0.5. For U8A C24G U26A G50A the value was at most 0.5. In the case of U8A C29A U47C, the yeast fitness was at most 0.5.

Take U8A C22G U35C A70G: the yeast fitness was at most 0.5. For U8A U28G, the yeast fitness was found to be 0.661. For U8A A15C U26A C33A C61A U64A, the yeast fitness was at most 0.5. Take U8A G44C C62U: the yeast fitness was at most 0.5. Under U8A C31A C61U stands at most 0.5.
